The source made the active and inactive calls. The calls are words filed in the database; no cut-off is given here.

In test [1] the test system is Canis familiaris. Nature of the test: Inhibition of histamine stimulated gastric acid secretion in adult mongrel dogs at dose 1 mg/kg given intravenously. In kind it is functional. The following applies: Canis lupus familiaris, Stomach, route intravenous. The gist of the method:
(§1)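 Dogs with Heidenhain pouches, 12–18 kg, fasted 18 h. Compound given iv in 3 mL or by gavage in 5 mL of 0.4% methylcellulose/saline, 1 h after infusion start. 30-min collections titrated. Summed 3-h AO against the same dog's control AO gives % inhibition. Usually one dog per compound.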

Test [2] relates to Rattus norvegicus. The test can be described thus: Gastric antisecretory activity in the pylorus-ligated rat and the reduction in acid output was measured after 4 hr by intraperitoneal (ip) administration of 40 mg/kg dose. In kind it is functional. The gist of the method:
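Male Charles River CD rats, 150–200 g, fasted 24 h. Pylorus ligated under Brevital anesthesia. 40 mg/kg given ip in 2.5% Tween 80 at ligation. Stomach contents collected at 4 h and titrated with 0.1 N NaOH to pH 7.0. % inhibition from mean AO, 6 treated vs 8 control rats. Student's t test.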

The species entered for test [3] is Rattus norvegicus. Nature of the test: Oral gastric cytoprotective activity in the rat against ethanol-induced lesions was evaluated. The following applies: Stomach.
Test [4] relates to Canis familiaris. Nature of the test: Inhibition of histamine stimulated gastric acid secretion in adult mongrel dogs at dose 5 mg/kg given intravenously. In kind it is functional. The following applies: Canis lupus familiaris, Stomach, route intravenous. The gist of the method:
as §1

The species named for test [5] is Rattus norvegicus. Nature of the test: Oral gastric cytoprotective activity in the rat against ethanol-induced lesions was evaluated; NA=Inactive. In kind it is functional, organism-based. The following applies: Stomach. The gist of the method:
(§2)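 Rats fasted and water-deprived for 20 h. Compound given orally, 1–30 mg/kg in 0.4% methylcellulose/saline, 30 min before 1 mL absolute ethanol po. Killed 1 h after ethanol. Linear hemorrhagic lesion lengths totalled per stomach, expressed as group mean. ED50 by linear regression.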

The test system of test [6] is Canis familiaris. The test can be described thus: Inhibition of histamine stimulated gastric acid secretion in adult mongrel dogs at dose 2 mg/kg given intravenously. The following applies: Canis lupus familiaris, Stomach, route intravenous. In kind it is functional. The gist of the method:
as §1

Test [7] concerns Canis familiaris. Nature of the test: Inhibition of histamine stimulated gastric acid secretion in mongrel dogs following 4 mg/kg p.o. administration. In kind it is functional. Conditions: Canis lupus familiaris, Stomach, route oral. The gist of the method:
as §1

Test [8] concerns Canis familiaris. Nature of the test: Inhibition of histamine stimulated gastric acid secretion in adult mongrel dogs at dose 8 mg/kg given orally. In kind it is functional. The following applies: Canis lupus familiaris, Stomach, route oral. The gist of the method: as §1
For test [9], the species on record is Rattus norvegicus. The test can be described thus: Oral gastric cytoprotective activity in the rat against ethanol-induced lesions. In kind it is functional. The following applies: Stomach. The gist of the method:
as §2

The test system of test [10] is Canis familiaris. The test can be described thus: Inhibition of histamine stimulated gastric acid secretion in adult mongrel dogs at dose 0.1 mg/kg given intravenously. The following applies: Canis lupus familiaris, Stomach, route intravenous. In kind it is functional. The gist of the method: as §1
For test [11], the system named is Canis familiaris. Nature of the test: Inhibition of histamine stimulated gastric acid secretion in adult mongrel dogs at dose 4 mg/kg given orally. In kind it is functional. Conditions: Canis lupus familiaris, Stomach, route oral. The gist of the method: as §1
For test [12], the system named is Canis familiaris. Nature of the test: Inhibition of histamine stimulated gastric acid secretion in adult mongrel dogs at dose 2 mg/kg given orally. In kind it is functional. Conditions: Canis lupus familiaris, Stomach, route oral. The gist of the method:
as §1

Take `Cc1nc2c(CSc3ccccc3)cccn2c1C`: in test [1], the inhibition in vivo (as a rule, how much of the control response was suppressed) at 1 mg/kg was 31%. In test [2], at 40 mg/kg the inhibition in vivo was 29%. The 50% effect level in [3] (ED50) was put at a dose of 6.4 mg/kg.

Compound `Cc1nc2c(OCc3ccccc3)cccn2c1C(=O)O` showed an inhibition in vivo at 5 mg/kg in test [4] of 4%. Further, in test [5], the ED50 – broadly, the dose that gives a 50% effect, or the effect in half of the subjects – is “inactive”. Testing at 40 mg/kg in test [2] gave an inhibition in vivo of 0%.

In test [1], `Cc1nc2c(OCc3ccccc3)cccn2c1CO` displayed an inhibition in vivo at 1 mg/kg of 57%. The same compound registered an inhibition in vivo at 2 mg/kg in test [6] of 80%. The same compound had an inhibition in vivo at 4 mg/kg in test [7] of 20%. Moreover, at 5 mg/kg the inhibition in vivo in test [4] was 80%. The compound further had an inhibition in vivo at 8 mg/kg in [8] of 20%. Further, the ED50 in [9] is 16 mg/kg. The inhibition in vivo at 40 mg/kg in test [2] came out at 99%.

As to `Cc1nc2c(CCc3ccccc3)cccn2c1CC#N`, at 0.1 mg/kg the inhibition in vivo in test [10] was 74%. The compound further showed an inhibition in vivo at 2 mg/kg in [6] of 92%. This compound came in with an inhibition in vivo at 5 mg/kg in test [4] of 96%. Moreover, the inhibition in vivo at 8 mg/kg in [8] is 83%. Testing at 4 mg/kg in test [11] gave an inhibition in vivo of 3%. The ED50 in test [9] was found to be 7 mg/kg. This compound displayed an inhibition in vivo at 40 mg/kg in [2] of 99%.

Turning to `Cc1nc2c(OCc3ccccc3)cccn2c1C#N`, the inhibition in vivo at 5 mg/kg in test [4] was determined as 4%. Moreover, the ED50 result in test [5] was “inactive”. Further, in test [2], the inhibition in vivo at 40 mg/kg came to 25%.

In turn, `Cc1nc2c(OCc3cccs3)cccn2c1CC#N` had an inhibition in vivo at 0.1 mg/kg in test [10] of 26%. This compound returned an inhibition in vivo at 1 mg/kg in test [1] of 90%. In test [4], this compound registered an inhibition in vivo at 5 mg/kg of 99%. Besides, in [8], the inhibition in vivo at 8 mg/kg stood at 75%. Besides, testing at 4 mg/kg in [11] gave an inhibition in vivo of 17%. The same compound displayed an ED50 in test [9] of 7 mg/kg. In addition, in test [2], the inhibition in vivo at 40 mg/kg was found to be 96%.

`[C-]#[N+]Cc1c(C)nc2c(OCc3ccccc3)cccn12` registered an inhibition in vivo at 0.1 mg/kg in test [10] of 37%. Also, at 2 mg/kg the inhibition in vivo in [6] was 94%. In [7], this compound returned an inhibition in vivo at 4 mg/kg of 8%. The compound further returned an inhibition in vivo at 8 mg/kg in test [8] of 94%. Moreover, in test [2], the inhibition in vivo at 40 mg/kg is 96%. For the same compound, it took a dose of 2.2 mg/kg to reach the 50% effect level in test [3] (ED50).

As to `N#CCc1cnc2c(OCc3ccccc3)cccn12`, 1 mg/kg produced 52% inhibition in vivo in test [1]. The inhibition in vivo at 2 mg/kg in [6] was determined as 96%; in test [12], 6%. The same compound returned an inhibition in vivo at 8 mg/kg in test [8] of 46%. In addition, the ED50 in test [9] was 1 mg/kg. Besides, in test [2], testing at 40 mg/kg gave an inhibition in vivo of 99%.

As for `Cc1nc2c(OCCc3ccccc3)cccn2c1CC#N`, the inhibition in vivo at 2 mg/kg in [12] was determined as 0%. At 4 mg/kg the inhibition in vivo in test [7] was 47%. For the same compound, in test [4], at 5 mg/kg the inhibition in vivo was 95%. The compound also came in with an inhibition in vivo at 8 mg/kg in [8] of 89%. For the same compound, in test [9], it took a dose of 6 mg/kg to reach the 50% effect level (ED50). Also, in test [2], the inhibition in vivo at 40 mg/kg stood at 70%.

Regarding `Cc1nc2c(OCc3ccc(Cl)cc3)cccn2c1CC#N`, the inhibition in vivo at 0.1 mg/kg in test [10] is 29%. For the same compound, the inhibition in vivo at 2 mg/kg in test [6] was determined as 58%; in test [12] it was 30%. In test [7], this compound came in with an inhibition in vivo at 4 mg/kg of 56%. For the same compound, in [4], the inhibition in vivo at 5 mg/kg stood at 95%. The same compound came in with an inhibition in vivo at 8 mg/kg in test [8] of 70%. In test [9], this compound had an ED50 of 6.6 mg/kg. For the same compound, the inhibition in vivo at 40 mg/kg in test [2] worked out at 90%.

`CCc1nc2c(OCc3ccccc3)cccn2c1CC#N`: the inhibition in vivo at 0.1 mg/kg in [10] amounted to 16%. The same compound displayed an inhibition in vivo at 2 mg/kg in test [6] of 95%. In [7], this compound yielded an inhibition in vivo at 4 mg/kg of 54%. In test [8], the inhibition in vivo at 8 mg/kg is 93%. Further, in test [9], the 50% effect level (ED50) was put at a dose of 4 mg/kg. Further, 40 mg/kg produced 91% inhibition in vivo in [2].

For the origin of these results see ChEMBL document CHEMBL1122898, “Antiulcer agents. 1. Gastric antisecretory and cytoprotective properties of substituted imidazo[1,2-a]pyridines” (1985).
